The list is not random: actives were taken first. Their share in the collection is about 1.5%.
NSD2 inh = NSD2 (human) methyltransferase inhibition; NSD2 peptide methylation, AlphaScreen, 120 min; 310,000 compounds, 0.54% hits; O96028; inhibition, % at 12.5 µM; AID 743445
DNMT1 block = DNMT1 (human) enzyme inhibition | P26358 | DNMT1 molecular beacon, Hinp1I cleavage, fluorescence | inhibition (reported as % activation of signal), % at 10 µM | 360,000 compounds, 0.83% hits | AID 588458
HCV NS3 hel inh = HCV NS3 helicase inhibition; NS3 helicase DNA unwinding, Cy5 molecular beacon fluorescence; inhibition, % at 10.9 µM; 290,000 compounds, 0.56% hits; AID 1800;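 active means inhibition above the mean of all tested compounds plus 3 SD, set per campaign, cut at about 35% in these data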;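 further: 0% = DMSO wells and 100% = thioflavine S control wells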
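System: HCV NS3 helicase fragment; control set: DMSO and thioflavine S; technique: Cy5 fluorescence at 0 and 60 min, beacon hairpin quenching; reagent: beacon DNA duplex substrate plus ATP; replicates: singlicate; schedule: 1 h reaction at 25 °C, ATP-initiated; medium: MOPS buffer pH 6.5 with MgCl2, DTT, Tween20, BSA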
Casp6 inh = blocks human caspase-6 cleavage activity; P55212; purified caspase-6, Z-VEID-R110 cleavage fluorescence; inhibition, % at 12.5 µM; 350,000 compounds, 0.53% hits;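 active means mean inhibition across replicates at least about 35%, with every replicate also reaching that limit, limit read from the data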;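 further: 0% = median of neutral control wells and 100% = no fluorescence left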
Target sequence (P55212 24-179 limits assumed): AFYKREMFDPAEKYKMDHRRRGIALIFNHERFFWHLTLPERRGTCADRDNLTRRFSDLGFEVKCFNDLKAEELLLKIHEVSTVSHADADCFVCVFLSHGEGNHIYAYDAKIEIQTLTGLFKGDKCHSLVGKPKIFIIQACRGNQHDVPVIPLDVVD
Target sequence (P55212 194-293 limits assumed): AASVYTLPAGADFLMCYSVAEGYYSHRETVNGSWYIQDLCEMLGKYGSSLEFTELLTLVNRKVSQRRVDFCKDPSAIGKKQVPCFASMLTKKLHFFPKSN
NS3 helicase cf = HCV NS3 helicase inhibition, confirmation assay | shares compounds with HCV NS3 hel inh | NS3 helicase DNA unwinding, Cy5 molecular beacon fluorescence | inhibition, % at 10.9 µM | 1,600 compounds, 31% hits;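 active means inhibition above the mean of all tested compounds plus 3 SD, cutoff set per campaign, cut at about 36% in these data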
FID counter trip = counter-screen for HCV NS3 helicase inhibitors: DNA intercalator displacement; DNA fluorescent intercalator displacement, fluorescence; AID 1945; inhibition, % at 7.9 µM; shares compounds with HCV NS3 hel inh; 1,600 compounds, 4% hits; in the data active means inhibition above about 37%;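 further: 0% = vehicle and 100% = reference compound; higher means more displacement of ethidium bromide from the DNA hairpin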
DNA FID DR = displaces fluorescent intercalator from DNA, HCV helicase counter-screen. shares compounds with HCV NS3 hel inh. fluorescent intercalator displacement from DNA, fluorescence. IC50, µM. 120 tested, under 10 active. AID 2172; call rule not given here
* hit, by the source's call; . = no result given. Unless noted, no stated cut-off is given here; in the data, active means inhibition above about 50%; inactive means the rest.

SMILES	NSD2 inh	DNMT1 block	HCV NS3 hel inh	Casp6 inh	NS3 helicase cf	FID counter trip	others
Cc1ccc(-c2csc(N/N=C/c3ccco3)n2)cc1	-1	-24	46*	.	-11	13
O=c1nc(/C=C/c2cccn2-c2ccc([N+](=O)[O-])cc2)cc(C(F)(F)F)[nH]1	38	40	64*	1	-4	0
COCC(=O)N1CC2(C1)CN(Cc1ccccn1)[C@@H](CO)c1[nH]c3cc(OC)ccc3c12	.	.	.	-5	.	.
O=C1ON=C(c2ccc(Cl)cc2)/C1=C/c1ccc(O)cc1	1	.	10	15	.	.
O=C(O)c1cc(N/N=C/C=C/c2ccccc2[N+](=O)[O-])ccc1Cl	15	-3	43*	11	52*	-3
COc1ccc(C2CC(=O)C(CS(=O)(=O)c3ccccc3)C(=O)C2)cc1 (stereo not drawn)	-1	1	43*	5	-5	-36
O=C(O)c1cc(-c2cc3ccccc3o2)nn1-c1ccccc1	1	6	21	11	.	.
O=C(COC(=O)c1ccc(Br)o1)Nc1ccc2[nH]c(=O)[nH]c2c1	-4	8	.	2	.	.
COC(=O)c1sc2ncn(N)c(=O)c2c1C	.	.	6	.	.	.
Fc1cccc(Cc2c(-c3ccco3)nc3ccc(Cl)cn23)c1	.	19	.	.	.	.
CO[C@H]1CN(C)C(=O)c2ccc(NC(=O)Nc3cc(F)ccc3F)cc2OC[C@@H](C)N(C(=O)c2cnccn2)C[C@H]1C	.	.	.	-1	.	.
O=C(Cc1nnc(NC(=O)c2ccccc2)s1)N/N=C\c1ccc(O)c(O)c1	68*	59*	12	4	.	.
Cn1cnc(S(=O)(=O)N[C@H]2CC[C@H](CC(=O)Nc3ccc(-c4ccccc4)cc3)O[C@H]2CO)c1	.	.	.	1	.	.
COc1cc(/C=N/Nc2ccc(Cl)c(C(=O)O)c2)ccc1OC(=O)c1ccco1	5	-2	38*	3	65*	-12
Cc1cccc(NC(=S)N=Nc2c(O)[nH]c3ccccc23)c1	-2	-10	11	.	.	.
O=C(COC(=O)c1ccc([N+](=O)[O-])o1)NCc1ccccc1	7	-1	.	25	.	.
Cc1ccc(-c2cnc3c(c2)C(=O)N([C@H](C)CO)C[C@@H](C)[C@H](CN(C)C(=O)c2ccc(F)cc2)O3)cc1	.	.	.	0	.	.
O=C(NC(Cc1ccccc1)C(=O)O)/C(=C/c1ccc(Br)cc1)NC(=O)c1ccc(Br)o1 (stereo not drawn)	2	0	41*	14	38*	-19
Cc1cc(NC(=O)c2cccc(S(=O)(=O)N3CCOCC3)c2)no1	1	1	-2	.	.	.
COc1ccc(/C=C2\SC(=S)N(CCC(=O)Nc3cccc(C(=O)O)c3)C2=O)cc1	3	-2	39*	2	52*	7
Cc1ccc(C(=O)C2=C(O)C(=O)N(Cc3ccco3)C2c2cccc(Cl)c2)o1 (stereo not drawn)	3	1	74*	7	71*	-29	DNA FID DR=>79
O=C(C1CCC1)N1CC2(C1)[C@@H](c1ccccc1)[C@H](CO)N2C(=O)CC1CC1	.	.	.	-1	.	.
CCOC(=O)c1c(NC(=O)C2C3C=CC(C3)C2C(=O)O)sc2c1CCC(CC)C2 (stereo not drawn)	7	3	39*	.	84*	-35
O=C(CN1CCOCC1)NCC[C@@H]1CC[C@H](NC(=O)Nc2ccc(F)cc2)[C@@H](CO)O1	.	.	.	2	.	.
Cc1nc(-c2ccc(-n3nncc3-c3ccco3)cc2)cs1	3	2	56*	8	-17	-22
SMILES	NSD2 inh	DNMT1 block	HCV NS3 hel inh	Casp6 inh	NS3 helicase cf	FID counter trip	others
C=CCn1c(SCCC)nc2sc3c(c2c1=O)CCc1ccccc1-3	11	5	60*	-1	-8	0
COc1ccc(OC)c(NC(=O)Nc2nnc(N3CCCCC3C)s2)c1 (stereo not drawn)	-8	-4	39*	1	-7	-13
COc1ccc(N2CC(NC(=O)NCC(C)C)CC2=O)cc1 (stereo not drawn)	0	-2	53*	1	-8	-1
COc1ccc(Br)cc1C1Nc2cccc3cccc(c23)N1	1	-23	97*	1	-28	27
CC(C)OC(=O)c1cc2c(ccn2C)n1CC(=O)N(Cc1ccccc1)c1ccc(F)cc1	-1	-4	38*	.	-12	-38
COc1ccc(-n2cccc2/C=C2\C(=N)N3N=C(c4ccco4)SC3=NC2=O)cc1	18	90*	42*	7	71*	-14	DNA FID DR=>79
COc1ccc(-c2cnc3c(c2)C(=O)N([C@@H](C)CO)C[C@H](C)[C@@H](CN(C)S(C)(=O)=O)O3)cc1	.	.	.	-1	.	.
COCCCNC(=O)C1CCN(C(=O)c2oc3cc4sc(N(C)C)nc4cc3c2C)CC1	-4	2	-3	0	.	.
COc1ccc(CN(C)C[C@H]2Oc3ccc(NC(=O)C4CC4)cc3CC(=O)N([C@H](C)CO)C[C@H]2C)cc1	.	.	.	1	.	.
COCC#Cc1ccc([C@@H]2[C@@H](CO)N3C(=O)CN(C(=O)CN4CCOCC4)C[C@@H]23)cc1	.	.	.	-1	.	.
Cc1cccn2c(=O)c3cc(C(=O)NC4CCCCC4)c(=N)n(Cc4ccccc4)c3nc12	-8	3	-18	1	.	.
N#C[C@H]1[C@H](c2ccc(-c3ccc(F)cc3)cc2)[C@H](CO)N1c1nc(-c2ccccc2)cs1	.	.	.	-7	.	.
Cc1ccc(C)n1Cc1ccc(C(=O)O)cc1	.	106*	38*	.	80*	-1
CNCCCC1c2ccccc2C=Cc2ccccc21	.	1	-22	3	.	.
C=C[C@@H](C)[C@@H](OC(=O)Nc1ccc(OC)cc1)c1ccc(OCCO)cc1	.	.	.	-2	.	.
C[C@H](CO)N1C[C@H](C)[C@H](CN(C)C(=O)c2ccccc2)OCCCC[C@H](C)Oc2ccc(NS(=O)(=O)c3ccccc3)cc2C1=O	.	.	.	0	.	.
CO[C@@H]1CN(C)C(=O)c2cc(NC(=O)Nc3c(C)noc3C)ccc2OC[C@H](C)N(C)C[C@@H]1C	.	.	.	1	.	.
CO[C@@H](CN(C)Cc1cc(F)ccc1F)[C@@H](C)CN(C(=O)Nc1ccc(C(F)(F)F)cc1)[C@@H](C)CO	.	.	.	0	.	.
O=C(COC(=O)c1c2c(nc3ccccc13)/C(=C/c1ccco1)CC2)NC1CCCC1	1	86*	36*	.	96*	15	DNA FID DR=>79
COc1ccc(-c2c(C#N)c(SCC(=O)c3cc4ccccc4oc3=O)nc(C)c2C(=O)Nc2ccccc2)cc1	1	44	52*	.	11	-5

Screening results (PubChem BioAssay)
